An excerpt weighted towards active compounds, which were near 2.3% of everything screened.
UBC13 polyUb: human UBC13 polyubiquitination inhibition; 330,000 compounds, 0.47% hits; inhibition, % at 20 µM; UBC13 polyubiquitin chain formation, TR-FRET; in the data active = inhibition above about 45%, passing the limit was not always enough
UCH37 DUB inh: human UCH37 deubiquitinating enzyme inhibition. purified proteasome/UCH37, Ub-AMC cleavage fluorescence. inhibition, % (test concentration not listed). 330,000 compounds, 0.33% hits. AID 588478;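 active = mean inhibition over replicate wells above about 20%, limit read from the data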;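 note: 0% = compound-free wells with enzyme and 100% = wells lacking proteasome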
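System: Proteasome-associated human UCH37 deubiquitinase; Input: 0.15 nM proteasome in added enzyme buffer; Also added: Ub-AMC substrate from 1 µM stock; Incubation: 30 min compound-proteasome preincubation then 25 min substrate reaction, room temperature; Detection: fluorescence, ex 355 nm, em 460 nm; Read-out: % inhibition of Ub-AMC cleavage fluorescence; Benchmarks: no-proteasome and no-compound wells.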
PP5 primary: inhibitors of human protein phosphatase 5 (PP5); P53041; purified PP5c, OMFP substrate fluorescence; inhibition, % at 6.7 µM; 320,000 compounds, 0.18% hits; AID 1987;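 active = inhibition above the campaign's mean inhibition across all tested compounds plus 3 SD, cut at about 9.5% in these data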;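 note: 0% = DMSO only and 100% = 100 µM cantharidin control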
Target sequence (P53041 whole entry, looked up): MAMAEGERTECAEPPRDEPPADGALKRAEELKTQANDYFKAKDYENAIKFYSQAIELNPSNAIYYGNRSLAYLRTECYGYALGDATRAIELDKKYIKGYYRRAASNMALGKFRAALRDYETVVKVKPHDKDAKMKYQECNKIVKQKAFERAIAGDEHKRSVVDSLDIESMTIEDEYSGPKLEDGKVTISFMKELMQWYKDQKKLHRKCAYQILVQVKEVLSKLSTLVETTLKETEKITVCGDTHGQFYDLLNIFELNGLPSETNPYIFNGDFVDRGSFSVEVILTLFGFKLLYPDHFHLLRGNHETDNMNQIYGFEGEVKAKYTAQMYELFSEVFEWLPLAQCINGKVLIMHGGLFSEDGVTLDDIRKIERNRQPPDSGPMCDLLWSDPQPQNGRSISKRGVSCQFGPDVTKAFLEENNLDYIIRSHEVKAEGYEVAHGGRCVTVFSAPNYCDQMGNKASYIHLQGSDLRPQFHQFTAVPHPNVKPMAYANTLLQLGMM
Fh CTSL1 inh: counter-screen for PFM18AAP inhibitors: inhibitors of F. hepatica cathepsin L1 | 300,000 compounds, 0.49% hits | inhibition, % at 5.96 µM | recombinant F. hepatica cathepsin L1, Z-Leu-Arg-MCA fluorescence | AID 1906;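 active = inhibition above the mean of all tested compounds plus 3 SD, set per screening campaign, cut at about 17% in these data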;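 note: 0% = plate median of test compound wells and 100% = 1 µM Z-Phe-Ala-diazomethylketone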
PREPL inh: inhibits the human prolyl oligopeptidase-like enzyme. Q4J6C6. recombinant PREPL, fluorescence polarization activity-based probe. inhibition, % at 5.96 µM. 320,000 compounds, 0.68% hits. AID 2751;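 note: 0% = enzyme with DMSO and 100% = wells lacking enzyme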
PP1 counter: PP1-alpha (human) inhibition in PP5 counter-screen. P62136. purified PP1alpha, OMFP fluorescence. inhibition, % at 6.7 µM. 320,000 compounds, 0.9% hits. AID 2235;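 active = inhibition above the mean inhibition of all tested compounds plus 3 SD, computed separately for each screening campaign, cut at about 15% in these data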
PP1 confirm: confirmation of human PP1 phosphatase inhibitors | shares compounds with PP1 counter | purified PP1alpha, OMFP substrate fluorescence | inhibition, % at 6.7 µM | 1,900 compounds, 52% hits | AID 2358;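 active = mean PP1 inhibition above a set limit taken from the earlier primary screen, cut at about 15% in these data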
PP5 inh counter: inhibits human PP5 phosphatase in PP1 counter-screen; shares compounds with PP1 counter; 1,900 compounds, 4% hits; inhibition, % at 6.7 µM; AID 2360; purified PP5c, OMFP fluorescence;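 active = mean PP5 inhibition over triplicate wells above about 9.5% taken from the earlier PP1 screen, limit read from the data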
PREPL inh cf: confirmation of human PREPL enzyme inhibitors; shares compounds with PREPL inh; recombinant PREPL, fluorescence polarization activity probe; inhibition, % at 5.96 µM; 2,000 compounds, 67% hits;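 note: 0% = protein with DMSO and 100% = wells lacking protein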
Casp3 counter: inhibits human caspase-3 in UBC13 counter-screen; 1,400 compounds, 4% hits; Recombinant caspase-3, Caspase-Glo 3/7 luminescence, 60 min; inhibition, % at 20 µM; AID 488856; shares compounds with UBC13 polyUb;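 active = mean inhibition across replicates above about 26%, limit read from the data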;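 note: plate controls were DMSO with caspase-3 for no effect and DMSO wells lacking enzyme for full effect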
UBC13 conf: confirmation of human UBC13 polyubiquitin inhibitors; shares compounds with UBC13 polyUb; UBC13 polyubiquitination, TR-FRET, biochemical; inhibition, % at 10 µM; 1,400 compounds, 68% hits; in the data active = inhibition above about 45%
An asterisk follows results filed as active; . = no result shown. Cut-off read from the data, not from the text of the source, unless noted: active = inhibition above about 43%; inactive = the rest.

SMILES	UBC13 polyUb	UCH37 DUB inh	PP5 primary	Fh CTSL1 inh	PREPL inh	PP1 counter	PREPL inh cf	others
COc1ccc2[nH]c3c(c2c1)CCNC3C (configuration not stated)	8	4	-1	-2	13	0	.
NC(=NN=Cc1ccc(O)cc1)N[N+](=O)[O-]	.	18	.	.	.	.	.
COC(=O)[C@H]1C[C@@H]1[C@H](NP(=O)(c1ccccc1)c1ccccc1)c1ccccc1	-5	5	-2	-2	47*	-1	47*
CCc1ccccc1N1C(=O)/C(=C/c2ccc(N3CCN(C)CC3)o2)C(=O)NC1=S	-381	16	2	3	-3	0	.
Cc1[nH]c2ccccc2c1CCCNC1CCCCC1	13	3	-1	-3	45*	2	34
NCCCCCC(=O)OC1N=C(c2ccccc2Cl)c2cc(Br)ccc2NC1=O (configuration not stated)	22	3	0	-11	59*	-3	46*
CC(Cc1ccccc1)NC(=O)C(c1ccc(N)cc1)c1ccc(N)cc1 (configuration not stated)	5	3	-1	-2	50*	3	33
COC(=O)C1=C(c2cccc(OCc3ccccc3)c2)C[C@@H]2CC[C@H]1N2C(=O)NC1CCN(Cc2ccccc2)CC1	36	4	3	.	51*	5	44*
Clc1ccc(CCC(Cn2ccnc2)Sc2c(Cl)cccc2Cl)cc1 (configuration not stated)	48*	3	5	-1	2	34*	.	PP1 confirm=28*;PP5 inh counter=-3;Casp3 counter=-5;UBC13 conf=34
C=C(C)CSc1nnc([C@@H](N)Cc2ccccc2)o1	2	5	-3	-3	-5	-7	.
CN1CCc2cc3c(c4c2C1Cc1ccccc1-4)OCO3 (configuration not stated)	-118	.	4	4	46*	9	40
Cc1nc2ccccc2c(=O)n1N=Cc1cc(Br)cc(Br)c1O	.	0	.	.	.	.	.
CCOC(=O)C(CCCN(CC)CC)=NO	.	3	.	.	.	.	.
O=C(Nc1ccc(Cl)cc1)ON=C(c1ccccc1)c1ccccn1	.	2	.	.	.	.	.
CC1CCCC(C)N1N=Cc1c[nH]c2ccc(Br)cc12 (configuration not stated)	.	6	.	.	.	.	.
COc1ccc2c3c([nH]c2c1)C(C)NCC3 (configuration not stated)	6	-64	0	5	67*	-2	4
COc1ccc2[nH]c(C)c(CCNCc3cc(OC)c4c(c3)OCO4)c2c1	13	4	3	.	74*	0	66*
O=C1NC(=O)N(c2ccc(Br)cc2)C(=O)/C1=C/c1ccsc1	-24	2	-1	1	0	-3	.
CCCCn1c(C)c(C(=O)OCC)c2c(CN3CCCC3)c(O)ccc21	16	1	4	6	55*	4	34
NC(=S)NN=Cc1coc2ccccc2c1=O	.	-1	.	.	.	.	.
CC(C)Nc1ccc(Nc2ccccc2)cc1	3	4	2	-4	77*	9	55*
O=c1c2ccccc2nc(CSc2ncnc3nc[nH]c23)n1-c1ccccc1	4	1	2	0	-9	-3	.

Screening results from PubChem BioAssay.
